CHO parental Ca: ATP-evoked calcium signal inhibitors, parental CHO, primary screen, counter-screen for OX1R antagonist project, cell-based, fluorescence, Fluo-8 calcium dye. parental CHO-K1, ATP-induced calcium, Fluo-8 fluorescence. 330,000 tested, 0.63% active. inhibition, % at 5.6 µM;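 active = inhibition above that plate's mean sample inhibition plus 3 SD, cut at about 26% in these data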;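 also: 0% = ATP-challenged DMSO wells and 100% = DMSO wells without ATP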
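Assay system – parental CHO cells · Reagent – ATP stimulus · Detection – intracellular calcium via Fluo-8 no-wash fluorescent dye · Evaluation – percent inhibition of ATP-evoked calcium rise, normalized to controls · Controls – ATP wells versus no-ATP DMSO wells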
OX1R antag-1: antagonists of human orexin 1 receptor (OX1R); Orexin/Hypocretin receptor type 1 (Homo sapiens), O43613; OX1R-expressing cells, FRET antagonist read-out; inhibition, % at 6.6 µM; 330,000 tested, 1.8% active; in the data active = inhibition mostly above about 38%, no sharp cut-off; inactive = mostly below about 40%;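 also: 0% = agonist challenge alone and 100% = reference antagonist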
TAAR1 antag: human TAAR1 antagonists, primary screen, Fluo-8 calcium fluorescence, CHO RD-HGA16 cells | Trace amine-associated receptor 1 (Homo sapiens), Q96RJ0 | antagonist | inhibition, % at 3 µM | 360,000 tested, 1.5% active | AID 624466, 2012;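 active = inhibition above a per-plate cutoff, the mean inhibition of test compounds on that plate plus 3 SD, cut at about 49% in these data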;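 also: 0% = DMSO plus EC80 beta-PEA response and 100% = DMSO alone without agonist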
Target sequence (Q96RJ0 whole entry, looked up): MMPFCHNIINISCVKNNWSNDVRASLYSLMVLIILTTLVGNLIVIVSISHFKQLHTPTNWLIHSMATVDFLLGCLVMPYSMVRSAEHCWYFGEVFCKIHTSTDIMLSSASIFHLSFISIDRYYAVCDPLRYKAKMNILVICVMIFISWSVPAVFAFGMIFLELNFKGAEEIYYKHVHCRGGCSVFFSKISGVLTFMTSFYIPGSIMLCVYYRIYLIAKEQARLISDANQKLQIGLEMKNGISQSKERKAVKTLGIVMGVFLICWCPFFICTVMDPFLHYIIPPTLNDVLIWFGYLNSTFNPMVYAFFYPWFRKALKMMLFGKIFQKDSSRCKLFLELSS
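Test system: CHO RD-HGA16 cells bearing hTAAR1 | Reagent: β-PEA, EC80 | Compound dosing: 3 µM, single point | Schedule: Dye loading 75 min at 37 °C, then 30 min room temperature | Signal: Calcium fluorescence with Fluo-8 | Evaluation: Percent inhibition of PEA-evoked calcium signal, max/basal emission ratio | Control set: DMSO-only wells and EC80 β-PEA-stimulated wells | Repeats: Singlicate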
GalR3 antagonist: GalR3 antagonists in HEK293 cells, primary screen, cell-based, fluorescence readout; Galanin receptor type 3 (Homo sapiens), O60755; HEK293 GalR3-CNG cAMP membrane potential fluorescence; galR3 body fused to GalR1 C-terminus; inhibition, % at 3 µM; 360,000 tested, 0.44% active; AID 651719, 2012;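 active = inhibition above the screen-wide average plus 3 SD, cut at about 13% in these data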;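 also: forskolin and galanin both at EC90 stimulate the cells; cAMP rise reported by CNG channel membrane potential dye signal; 0% = forskolin plus galanin with DMSO and 100% = forskolin alone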
Target sequence (O60755 1-299 limits assumed): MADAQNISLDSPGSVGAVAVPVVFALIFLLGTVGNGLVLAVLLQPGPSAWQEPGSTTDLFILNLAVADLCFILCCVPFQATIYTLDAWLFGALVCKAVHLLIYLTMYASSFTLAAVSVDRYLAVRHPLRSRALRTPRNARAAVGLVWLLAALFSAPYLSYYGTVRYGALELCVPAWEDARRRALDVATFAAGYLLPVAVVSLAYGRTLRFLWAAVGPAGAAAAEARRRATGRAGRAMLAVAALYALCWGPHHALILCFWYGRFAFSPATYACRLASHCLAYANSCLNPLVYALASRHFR
TAAR1 ag: human TAAR1 agonists, primary screen, Fluo-8 calcium fluorescence, CHO RD-HGA16 cells. 360,000 tested, 0.99% active. AID 624467, 2012. Trace amine-associated receptor 1 (Homo sapiens), Q96RJ0. vehicle wells 0%, saturating PEA agonist 100%. activation, % at 3 µM;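 active = activation above the mean activation of all test compounds in the run plus 3 SD, cut at about 38% in these data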
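test system = CHO RD-HGA16 cells carrying human TAAR1 plus Gα16 | schedule = 17-24 h seeding, 75 min 37 °C dye, 30 min RT | compound dosing = 3 µM single concentration | control set = DMSO and PEA EC100 | replicates = n 1 | signal = Fluo-8 fluorescence, 5 s baseline then 140 s kinetic read | measure = percent activation vs PEA EC100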
OX1R antag-2: OX1R (HCRTR1) antagonists, primary screen, fluorescence, CHO/OX1R cells, Fluo-8 calcium, orexin A. AID 434989, 2010. Fluo-8 calcium fluorescence. inhibition, % at 5 µM. 330,000 tested, 0.43% active;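 active = inhibition above its plate's threshold, mean inhibition of all tested compounds on the plate plus 3 SD, cut at about 37% in these data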;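 also: 0% = orexin A challenge wells and 100% = SB-334867-A antagonist wells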
Numbers without * were called inactive. Most compounds without a hit are left out; they make up all but 4.2% or so of the library.

What do the screens show for `COc1ccc(NC(=S)N2CCCC(c3nc4ccc(C)cc4[nH]3)C2)cc1` (configuration not stated)?
CHO parental Ca: -11; OX1R antag-1: 22; TAAR1 antag: -7; GalR3 antagonist: -4; TAAR1 ag: 0; OX1R antag-2: -3

What do the screens show for `Cc1ccccc1N(CC(=O)N/N=C/c1ccc(N(C)C)cc1)C(=O)c1ccccc1`?
CHO parental Ca: -20; OX1R antag-1: 63*; TAAR1 antag: 0; GalR3 antagonist: -4; TAAR1 ag: 2; OX1R antag-2: -26

How did CC(=O)Nc1ccc(NC(=O)c2ccc([N+](=O)[O-])cc2Cl)cc1 do in these assays?
CHO parental Ca: 4; OX1R antag-1: 37; TAAR1 antag: -4; GalR3 antagonist: 0; TAAR1 ag: 6; OX1R antag-2: -12

What do the screens show for `COc1cccc(NC(=O)CCCn2c(=S)[nH]c3ccccc3c2=O)c1`?
CHO parental Ca: -18; OX1R antag-1: 12; TAAR1 antag: 8; GalR3 antagonist: -4; TAAR1 ag: 3; OX1R antag-2: -23

How did O=C(c1cc(-c2ccccc2)nc2ccccc12)N1CCN(c2ccccn2)CC1 do in these assays?
CHO parental Ca: -10; OX1R antag-1: 40; TAAR1 antag: 43; GalR3 antagonist: -2; TAAR1 ag: 19; OX1R antag-2: -34

Results for COc1ccc(-c2nc(NC(=O)c3[nH]c(C)c(C(C)=O)c3C)sc2C)cc1 ?
CHO parental Ca: -8; OX1R antag-1: 19; TAAR1 antag: 88*; GalR3 antagonist: -5; TAAR1 ag: 46*; OX1R antag-2: -20

What do the screens show for `CS(=O)(=O)Nc1ccccc1C(=O)NCc1ccccc1Cl`?
CHO parental Ca: 9; OX1R antag-1: 12; TAAR1 antag: -7; GalR3 antagonist: -5; TAAR1 ag: 1; OX1R antag-2: 13

Results for CCOC(=O)c1nnn(-c2nonc2N)c1CN1CCc2ccccc2C1 ?
CHO parental Ca: -10; OX1R antag-1: 15; TAAR1 antag: 7; GalR3 antagonist: -6; TAAR1 ag: 40*; OX1R antag-2: -13

Results for O=C(NC1CCCC1)C(c1ccc(Cl)cc1)N1CCN(C2CCCCC2)CC1 (configuration not stated) ?
CHO parental Ca: -15; OX1R antag-1: 8; TAAR1 antag: -19; GalR3 antagonist: 0; TAAR1 ag: 0; OX1R antag-2: -11

What do the screens show for `Cc1ccc(NC(=O)CCC(=O)N/N=C/c2ccccc2O)cc1`?
CHO parental Ca: 4; OX1R antag-1: 3; TAAR1 antag: -2; GalR3 antagonist: -11; TAAR1 ag: 38*; OX1R antag-2: -26

What do the screens show for `CCOc1c(Br)cc(C(=O)NCCCn2ccnc2)cc1OC`?
CHO parental Ca: -11; OX1R antag-1: -6; TAAR1 antag: -6; GalR3 antagonist: -8; TAAR1 ag: 1; OX1R antag-2: -9

Results for Cc1ccc2nc(-c3cccnc3)cc(C(=O)N3CCN(c4ccc([N+](=O)[O-])cc4)CC3)c2c1 ?
CHO parental Ca: -1; OX1R antag-1: 3; TAAR1 antag: 44; GalR3 antagonist: 3; TAAR1 ag: 11; OX1R antag-2: -17

What do the screens show for `CC(N)c1csc(Nc2ccc(C(=O)c3ccccc3)cc2)n1` (configuration not stated)?
TAAR1 antag: -24; GalR3 antagonist: -7; TAAR1 ag: 28

Results for COC(=O)c1sc(-c2ccc(C(C)(C)C)cc2)cc1NC(=O)CSCC(=O)O ?
CHO parental Ca: 3; OX1R antag-1: 20; TAAR1 antag: 49*; GalR3 antagonist: -4; TAAR1 ag: 5; OX1R antag-2: 9

What do the screens show for `O=C1/C(=C/c2ccc(N3CCOCC3)o2)SC(=Nc2ccccc2)N1CCc1c[nH]c2ccccc12`?
CHO parental Ca: 92*; OX1R antag-1: 1; OX1R antag-2: 75*

How did CCOCCCn1c(=NC(C)=O)c(C#N)cc2c(=O)n3ccccc3nc21 do in these assays?
CHO parental Ca: 1; OX1R antag-1: 40*; TAAR1 antag: -18; GalR3 antagonist: -2; TAAR1 ag: 0; OX1R antag-2: 1

How did O=C(NCCNC(=O)c1ccc(-c2cc(Cl)ccc2Cl)o1)c1cnccn1 do in these assays?
TAAR1 antag: 45; GalR3 antagonist: 1; TAAR1 ag: 43*

What do the screens show for `CCCCNC(=O)c1sc(=S)n2c1[nH]c(=O)c1ccccc12`?
CHO parental Ca: 3; OX1R antag-1: 52*; TAAR1 antag: 5; GalR3 antagonist: -4; TAAR1 ag: 34; OX1R antag-2: -11

Results for c1ccc2nc3c(nc2c1)c1ccccc1n3CCN1CCOCC1 ?
CHO parental Ca: -17; OX1R antag-1: 49*; TAAR1 antag: 24; GalR3 antagonist: -4; TAAR1 ag: 5; OX1R antag-2: -9

What do the screens show for `CCOC(=O)c1cc(C#N)c(N2CCN(C(=O)c3cccc(C(F)(F)F)c3)CC2)nc1C(F)(F)F`?
CHO parental Ca: -15; OX1R antag-1: 9; TAAR1 antag: 2; GalR3 antagonist: -3; TAAR1 ag: 2; OX1R antag-2: -39

Results for N#CCCn1cc(C(=O)Nc2ccc([N+](=O)[O-])cc2)c(-c2cccs2)n1 ?
CHO parental Ca: 6; OX1R antag-1: 35; TAAR1 antag: 14; GalR3 antagonist: -2; TAAR1 ag: 9; OX1R antag-2: -7

How did O=C(NC1CCCC1)C(c1cccnc1)N(CCc1ccccc1)C(=O)c1ccco1 (configuration not stated) do in these assays?
CHO parental Ca: 9; OX1R antag-1: 57*; TAAR1 antag: 5; GalR3 antagonist: -7; TAAR1 ag: 7; OX1R antag-2: -14

What do the screens show for `CCO[C@H]1OC(C(=O)NCc2ccccc2)=C[C@@H](c2ccc3c(c2)OCO3)[C@@H]1CCCO`?
CHO parental Ca: -11; OX1R antag-1: 20; TAAR1 antag: 17; GalR3 antagonist: -4; TAAR1 ag: 50*; OX1R antag-2: -9

What do the screens show for `Cc1cccc(OCCCCc2c(C)n[nH]c2C)c1C`?
CHO parental Ca: 43*; OX1R antag-1: 22; TAAR1 antag: -3; GalR3 antagonist: -8; TAAR1 ag: 6; OX1R antag-2: 12

How did CCCN1C(=O)c2cc(C(=O)Nc3cccc(C(C)=O)c3)ccc2C1Nc1cccc(C(C)=O)c1 (configuration not stated) do in these assays?
CHO parental Ca: 1; OX1R antag-1: 9; TAAR1 antag: 74*; GalR3 antagonist: -5; TAAR1 ag: 14; OX1R antag-2: -26

Screening results from PubChem.
